Reference: ChEMBL document CHEMBL1153008, “Synthesis and antitubercular activity of novel 4-substituted imidazolyl-2,6-dimethyl-N3,N5-bisaryl-1,4-dihydropyridine-3,5-dicarboxamides” (2009)
In brackets after ≈: the same amount, converted by molar mass.

What was measured:
Type in all cases: functional
[1] = test system: Jurkat; experiment: Cytotoxicity against human Jurkat cells by MTT assay
[2] = test system: HeLa; experiment: Cytotoxicity against human HeLa cells by MTT assay
[3] = Cytotoxicity against human Kga1 cells by MTT assay
[4] = test system: Raji; experiment: Cytotoxicity against human Raji cells by MTT assay
[5] = test system: Mycobacterium tuberculosis; experiment: Antitubercular activity against Mycobacterium tuberculosis H37Rv ATCC 27294 after 21 days by agar proportion method; conditions: H37Rv ATCC 27294, 504 h
Outline: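 Agar proportion method on Middlebrook 7H10 tubes against rifampicin/isoniazid-susceptible H37Rv. Inoculum: 4–7 day 7H9 broth culture at 37 °C, adjusted to McFarland no. 1, then diluted 10^-2 and 10^-4; 0.1 mL per tube. Incubated 21 days at 37 °C under 5–7% CO2. Colonies counted and compared with drug-free control. Two independent measurements.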

For CSc1ncc(C2C(C(=O)Nc3cccc(Cl)c3)=C(C)NC(C)=C2C(=O)Nc2cccc(Cl)c2)n1Cc1ccccc1, the IC30 [1] was 47.9 µg/mL (≈ 77.4 µM), the IC30 [2] was > 100 µg/mL and the IC30 [3] was 26.3 µg/mL (≈ 42.5 µM). For the same compound, the IC30 [4] was 69.2 µg/mL (≈ 112 µM).

In the case of CSc1ncc(C2C(C(=O)Nc3ccc(Br)cc3)=C(C)NC(C)=C2C(=O)Nc2ccc(Br)cc2)n1Nc1ccccc1, the MIC [5] is reported as > 16 µg/mL.

For CSc1ncc(C2C(C(=O)Nc3ccccn3)=C(C)NC(C)=C2C(=O)Nc2ccccn2)n1Cc1ccccc1, the IC30 [1] was 43.6 µg/mL (≈ 79.1 µM), the IC30 [2] was > 100 µg/mL and the IC30 [3] was 19.1 µg/mL (≈ 34.5 µM). It also gave an IC30 [4] of 60.2 µg/mL (≈ 109 µM).

With NNC(=O)c1ccncc1 [ISONIAZID] the MIC [5] was 0.2 µg/mL (≈ 1.46 µM).

In the case of CSc1ncc(C2C(C(=O)Nc3cccnc3)=C(C)NC(C)=C2C(=O)Nc2cccnc2)n1Nc1ccccc1, the MIC [5] is reported as > 16 µg/mL.

In the case of CSc1ncc(C2C(C(=O)Nc3cccnc3)=C(C)NC(C)=C2C(=O)Nc2cccnc2)n1Cc1ccccc1, the IC30 [1] is reported as 37.1 µg/mL (≈ 67.3 µM), the IC30 [2] is reported as 91.2 µg/mL (≈ 165 µM) and the IC30 [3] is reported as 27.5 µg/mL (≈ 49.9 µM). The IC30 [4] was 75.8 µg/mL (≈ 137 µM).

For CO[C@H]1/C=C/O[C@@]2(C)Oc3c(C)c(O)c4c(O)c(c(/C=N/N5CCN(C)CC5)c(O)c4c3C2=O)NC(=O)/C(C)=C\C=C\[C@H](C)[C@H](O)[C@@H](C)[C@@H](O)[C@@H](C)[C@H](OC(C)=O)[C@@H]1C [RIFAMPIN], the MIC [5] was 1 µg/mL (≈ 1.22 µM).

Compound COc1cccc2c1C(=O)c1c(O)c3c(c(O)c1C2=O)C[C@@](O)(C(=O)CO)C[C@@H]3O[C@H]1C[C@H](N)[C@H](O)[C@H](C)O1 [DOXORUBICIN] has an IC30 [1] of 2.13 µg/mL (≈ 3.92 µM) and an IC30 [4] of 1.51 µg/mL (≈ 2.78 µM).

With CSc1ncc(C2C(C(=O)Nc3ccccc3Cl)=C(C)NC(C)=C2C(=O)Nc2ccccc2Cl)n1Nc1ccccc1 the IC30 [1] was 7.76 µg/mL (≈ 12.5 µM), the MIC [5] was > 16 µg/mL and the IC30 [2] was > 100 µg/mL. The IC30 [3] was > 100 µg/mL and the IC30 [4] was 43.6 µg/mL (≈ 70.5 µM).

For CSc1ncc(C2C(C(=O)Nc3ccc(Cl)cc3)=C(C)NC(C)=C2C(=O)Nc2ccc(Cl)cc2)n1Cc1ccccc1, the IC30 [1] was 12.3 µg/mL (≈ 19.9 µM), the IC30 [2] was > 100 µg/mL and the IC30 [3] was 58.9 µg/mL (≈ 95.2 µM). It also gave an IC30 [4] of 85.1 µg/mL (≈ 138 µM).

For CSc1ncc(C2C(C(=O)Nc3cccc(Cl)c3)=C(C)NC(C)=C2C(=O)Nc2cccc(Cl)c2)n1Nc1ccccc1, the MIC [5] was > 16 µg/mL.

With CSc1ncc(C2C(C(=O)Nc3ccc(Cl)cc3)=C(C)NC(C)=C2C(=O)Nc2ccc(Cl)cc2)n1Nc1ccccc1 the MIC [5] was > 16 µg/mL.

In the case of CSc1ncc(C2C(C(=O)Nc3ccccn3)=C(C)NC(C)=C2C(=O)Nc2ccccn2)n1Nc1ccccc1, the IC30 [1] is reported as 13.5 µg/mL (≈ 24.4 µM), the MIC [5] is reported as > 16 µg/mL and the IC30 [2] is reported as 67.6 µg/mL (≈ 122 µM). For the same compound, the IC30 [3] was > 100 µg/mL and the IC30 [4] was > 100 µg/mL.
